# Compound activity (PubChem BioAssay)
# The list is not random: actives were taken first. Their share in the collection is about 2.9%.
# HTRA1 inhibitor = HTRA1 serine protease inhibitors, primary screen, biochemical, fluorescence polarization, HTS. recombinant HTRA1, FP-rhodamine activity-based probe. inhibition, % at 5.96 µM. 340,000 tested, 0.5% active; in the data active means inhibition above about 36%
# PAD4 FP inh = human PAD4 inhibitors, primary screen, biochemical, fluorescence polarization, 1536-well format; 330,000 tested, 0.41% active; inhibition, % at 6.36 µM; recombinant PAD4, RCA probe fluorescence polarization; Protein-arginine deiminase type-4 (Homo sapiens), Q9UM07;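 active means percent inhibition above a cutoff equal to the mean of all tested compounds plus 3 SD, cut at about 15% in these data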
# SIAE primary = human SIAE inhibitors, primary screen, biochemical, fluorescence polarization, FP-Rh probe, 1536-well HTS. Sialate O-acetylesterase (Homo sapiens), Q9HAT2. SIAE FP-Rh probe binding. inhibition, % at 9.66 µM. 370,000 tested, 0.69% active. AID 1053197, 2014;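 active means inhibition above a cutoff: mean of compounds within the control limits plus 3 SD of those, cut at about 17% in these data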
# PRMT1 FP inh = PRMT1 methyltransferase inhibitors, primary screen, biochemical, fluorescence polarization; inhibition, % at 2.79 µM; recombinant PRMT1, activity-based probe fluorescence polarization; 370,000 tested, 1.3% active;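 active means inhibition above about 21% made by adding two undisclosed values, limit read from the data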
# Target sequence (Q99873 whole entry, looked up): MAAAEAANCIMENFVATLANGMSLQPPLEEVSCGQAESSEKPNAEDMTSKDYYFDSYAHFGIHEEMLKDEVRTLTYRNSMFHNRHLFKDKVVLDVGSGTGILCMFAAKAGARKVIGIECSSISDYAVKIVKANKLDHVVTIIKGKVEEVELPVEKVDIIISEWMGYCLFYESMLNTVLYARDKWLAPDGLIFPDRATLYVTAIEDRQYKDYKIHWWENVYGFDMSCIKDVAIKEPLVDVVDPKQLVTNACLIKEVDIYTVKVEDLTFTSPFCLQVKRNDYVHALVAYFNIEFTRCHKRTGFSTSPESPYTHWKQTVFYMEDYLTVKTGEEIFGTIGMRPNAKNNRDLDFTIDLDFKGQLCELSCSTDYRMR
# TCR-CD3 inh = inhibitors of human TCR-CD3 interaction, primary screen, biochemical, fluorescence, TAMRA-labeled TCR probe. inhibition, % at 9.4 µM. 360,000 tested, 0.37% active. AID 651800, 2012; in the data active means inhibition above about 19%;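 further: recombinant mutant TCR 2C K166C tagged with TAMRA read by polarization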
# mABHD4 FP = ABHD4 inhibitors, primary screen, biochemical, fluorescence polarization, mouse; purified mABHD4, FP-Rh probe fluorescence polarization; AID 720543, 2013; inhibition, % at 8.92 µM; 370,000 tested, 0.54% active; (Lyso)-N-acylphosphatidylethanolamine lipase (Mus musculus), Q8VD66;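 active means inhibition exceeding the mean over every tested compound plus 3 SD, cut at about 30% in these data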
#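 Doses – 8.92 µM, single dose · Material – wild-type mouse ABHD4 protein · Replication – single well per compound (singlicate) · Measure – percent inhibition of probe binding, normalized to plate controls · Schedule – 45 min compound pre-incubation plus 60 min probe step, 25 °C · Detection – fluorescence polarization with parallel and perpendicular emission, 525/598 nm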
# SIAE inh conf = human SIAE inhibitors, retest, confirmation, biochemical, fluorescence polarization, FP-Rh probe, triplicate | 2,300 tested, 13% active | inhibition, % at 9.66 µM | shares compounds with SIAE primary | SIAE FP-Rh activity-based probe;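 active means mean inhibition of the replicates above the hit cutoff set in the primary screen, cut at about 17% in these data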;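 further: inhibitors lower polarization as more probe stays unbound to SIAE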
# Hits are given with their value; n = inactive; x = no result given.
SMILES,HTRA1 inhibitor,PAD4 FP inh,SIAE primary,PRMT1 FP inh,TCR-CD3 inh,mABHD4 FP,SIAE inh conf
N=C1S/C(=C\c2ccco2)C(=O)N1c1nccs1,n,n,n,n,n,n,x
O=C(OCC(=O)N1CCN(C(=O)c2ccco2)CC1)c1ccccc1NCCO,n,n,24,n,n,n,n
COc1cc(/C=N/Nc2nc3ccccc3[nH]2)ccc1O,n,n,18,n,n,n,n
CCCCNc1c(-c2cccc(SC3CCCCC3)c2)nc2ccc(Cl)cn12,n,n,n,n,n,n,x
CCOC(=O)/C(=C\c1c[nH]c2ccccc12)NC(C)=O,n,n,18,n,n,n,n
Cc1cccc(C=CC(=O)c2ccccc2)c1,n,x,n,n,n,n,x
COc1ccc(CC(=O)NCc2ccc3c(c2)OCO3)cc1,n,n,n,n,n,n,x
O=C(OCCN1CCN(C2CN(Cc3cn(Cc4ccc([N+](=O)[O-])cc4)nn3)S(=O)(=O)C2)CC1)c1cc2ccccc2o1 (centres undefined),x,x,n,n,x,n,x
O=C1c2ccccc2C(=O)N1Cc1ccc2c(c1)OCO2,n,n,n,n,n,n,x
COc1cc(Cn2nnc3ccccc32)cc(Br)c1O,n,n,23,n,n,n,n
Cn1c(SCC(=O)N/N=C/c2ccccn2)nnc1-c1ccccc1,n,n,n,n,n,n,x
Cc1ccc(-c2cnc(NCc3cc4c(cc3[N+](=O)[O-])OCO4)n2C)cc1C,n,n,n,n,n,n,x
C[C@H](CO)N1C[C@H](C)[C@@H](CN(C)S(=O)(=O)c2ccc(F)cc2)Oc2ccc(NC(=O)Nc3ccc4c(c3)OCO4)cc2C1=O,n,n,22,n,n,n,n
C=CCN1[C@@H](Cc2ccccc2)COc2cccc(N3CCCC3)c2S1(=O)=O,x,x,n,n,x,n,x
COc1cc(OC)c(C2SCCCS2)cc1OC,n,n,18,n,n,n,n
CCc1nc2sc3c(c2c(=O)o1)CCCC3,n,n,20,n,n,n,n
O=C(Nc1ccc(N2CCOCC2)cc1)c1ccc([N+](=O)[O-])cc1,n,n,17,n,n,n,n
CC(C)Cn1c(/C=N/Nc2nc3ccccc3[nH]2)nc2ccccc21,n,x,n,n,n,n,x
COc1cc(NC(=O)c2cccs2)c(OC)cc1NC(=O)Cc1ccccc1,n,n,19,n,n,n,n
O=C(NNc1ccnc2cc(Cl)ccc12)C1CCCCC1,n,n,n,n,n,n,x
CCOc1ccc(N2C(=O)CC(N3CCN(C(=O)CN4CCCC4)CC3)C2=O)cc1 (centres undefined),n,n,n,n,n,n,x
CC(C)(C)CCN1CCC(CN2CCNC2=S)CC1,n,x,17.7,n,n,n,n
COCCCNC(=O)/C(C#N)=C/c1ccc(F)cc1,n,n,33,n,n,n,n
COc1ccc(/C=C/S(=O)(=O)NCc2ccc(F)cc2)c(CNC(=O)OC(C)(C)C)c1,x,x,n,n,x,n,x
COc1ccc(/C=N/NC(=O)c2cccnc2)cc1CN1CCCc2ccccc21,n,n,22,n,n,n,19
SMILES,HTRA1 inhibitor,PAD4 FP inh,SIAE primary,PRMT1 FP inh,TCR-CD3 inh,mABHD4 FP,SIAE inh conf
c1ccc(-c2ccc(C3=Nn4c(nnc4-c4ccccn4)SC3)cc2)cc1,x,x,n,n,x,n,x
CC12CN3CCN(CC(C3)/C1=N/N=C/c1cccc([N+](=O)[O-])c1)C2,n,n,17.2,n,n,n,n
CCCCNC(=O)CS(=O)Cc1nc(-c2cccc(C)c2)oc1C (centres undefined),n,n,26,n,n,n,n
COC(=O)C1CN(CCc2ccccc2)CCS(=O)(=O)N1Cc1ccc(C)cc1 (centres undefined),x,x,n,n,x,n,x
CCOC(=O)c1sc(Nc2nc3cc4c(cc3s2)OCO4)cc1C,n,n,19,n,n,n,n
COC(=O)C[C@@H]1CC[C@@H]2[C@@H](COc3ccc(NC(=O)Nc4ccc(F)cc4)cc3C(=O)N2C)O1,x,x,n,n,x,n,x
COc1cc(-c2nnc(CSc3nnc(Nc4ccc(Oc5ccccc5)cc4)s3)o2)cc(OC)c1OC,n,n,19,n,n,n,n
